dFosB act-1: mouse delta FosB homodimer activation. purified delta FosB, TAMRA-CDK5 oligo fluorescence polarization; percent of positive-control signal above neutral wells. activation, % at 25 µM. 0.99% of 340,000 active;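 active means mean activation above about 17%, with every replicate also reaching it, limit read from the data, passing the limit was not always enough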
CAL PDZ FP-1: blocks peptide binding to human CAL PDZ domain; Q9HD26; purified CAL PDZ, TMR-peptide fluorescence polarization, 1 h; inhibition, % at 20 µM; 0.02% of 330,000 active; AID 504414;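 active means highest replicate inhibition of at least 40%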;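 further: plate controls were DMSO neutral control wells for no effect and unlabeled competitor peptide control wells for full effect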
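Test system: purified CerCALP PDZ construct; Compound dosing: one concentration, 20 µM compound; Also added: TMR-labelled reporter peptide T*-PRC34 bound in PDZ groove; Read-out: inhibition from polarization loss; Controls: unlabelled peptide and DMSO controls; Signal: FP readout, S and P plane fluorescence; Incubation: 1 h at RT.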
CDK5 p35 inh: blocks human CDK5/p35 kinase activity | Q00535+Q15078 | Recombinant CDK5/p35, ADP-Glo luminescence, 60 min | inhibition, % at 10 µM | 0.01% of 330,000 active | AID 488839;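 active means highest replicate inhibition of at least 50% and at least 75% of replicates reaching 50%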;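 further: plate controls were DMSO neutral control for no effect and GW8510 at 10 µM for full effect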
Target sequence (Q00535 whole entry, looked up): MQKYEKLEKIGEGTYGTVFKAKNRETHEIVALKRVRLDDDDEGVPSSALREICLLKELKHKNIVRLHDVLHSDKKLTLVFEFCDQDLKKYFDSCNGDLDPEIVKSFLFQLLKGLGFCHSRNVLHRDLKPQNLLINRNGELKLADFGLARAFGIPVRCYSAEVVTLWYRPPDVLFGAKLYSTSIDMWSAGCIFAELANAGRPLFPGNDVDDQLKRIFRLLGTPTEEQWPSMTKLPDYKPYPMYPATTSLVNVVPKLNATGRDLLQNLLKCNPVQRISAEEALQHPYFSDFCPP
Target sequence (Q15078 whole entry, looked up): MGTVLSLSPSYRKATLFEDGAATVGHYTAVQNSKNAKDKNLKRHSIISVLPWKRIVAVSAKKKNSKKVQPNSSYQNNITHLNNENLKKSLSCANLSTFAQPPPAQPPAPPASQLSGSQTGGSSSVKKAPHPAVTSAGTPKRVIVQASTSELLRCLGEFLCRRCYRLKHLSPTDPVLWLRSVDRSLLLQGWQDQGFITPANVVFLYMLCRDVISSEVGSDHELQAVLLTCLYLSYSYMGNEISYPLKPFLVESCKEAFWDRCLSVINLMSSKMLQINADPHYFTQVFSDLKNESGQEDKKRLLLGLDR
DYRK1A inh: blocks rat Dyrk1A kinase activity; ADP-Glo luminescence, NFATc1 peptide; inhibition, % at 12.5 µM; Q63470; 0.43% of 310,000 active; in the data active means inhibition above about 50%;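 further: plate controls were vehicle with enzyme for no effect and no enzyme for full effect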
Rtt109 HAT inh: inhibitors of Candida albicans Rtt109/Vps75 histone acetyltransferase; purified Rtt109/Vps75, ThioGlo CoA-SH fluorescence, 4 h; 0.16% of 330,000 active; inhibition, % at 34.9 µM;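 active means inhibition of at least 50% in every replicate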
CAL PDZ FP-2: blocks peptide binding to the human CAL PDZ domain. 0.92% of 300,000 active. inhibition, % at 24.9 µM. purified CAL PDZ, TMR-peptide fluorescence polarization, 1 h. Q9HD26;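 active means mean inhibition of at least 30% with at least half of replicates also reaching 30%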;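 further: 0% = DMSO neutral control and 100% = excess unlabeled competitor peptide PRC23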
dFosB act-2: activators of mouse delta FosB homodimer DNA binding. shares compounds with dFosB act-1. purified delta FosB, TAMRA-CDK5 oligo fluorescence polarization; normalised: neutral wells 0, positive control 100. activation, % at 24.9 µM. 2,400 tested, under 10 active. AID 588690;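 active means highest replicate activation at or above 34% and every replicate reaching that threshold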;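 further: higher polarization means more probe DNA bound by delta FosB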
* marks the source's active call; other numbers are inactive results; x = not tested or not shown. The list is not random: actives were taken first. Their share in the collection is about 2.2%.

SMILES | dFosB act-1 | CAL PDZ FP-1 | CDK5 p35 inh | DYRK1A inh | Rtt109 HAT inh | CAL PDZ FP-2 | dFosB act-2
CCCCc1ccc(NC(=O)CSc2nc3ncccc3[nH]2)cc1 | 19.6* | -2.0 | 0.7 | -1.5 | 2.0 | -0.8 | -1.0
COc1cccc(-c2cc(C(=O)Nc3cnn(Cc4ccccc4C)c3)no2)c1 | 43.1* | x | -0.9 | -4.1 | 8.1 | 0.6 | 0.7
CCC1C(c2ccccc2)=CCC(C(=O)O)C1C (stereo not given) | -0.1 | -1.5 | 0.9 | x | -1.6 | -1.4 | x
CCOc1ccc(CCN2C(=S)N([C@@H](CC(C)C)CN3CCCC3CN3C(=S)NC[C@@H]3CC(C)C)C[C@@H]2Cc2ccc(O)cc2)cc1 (stereo not given in full) | 37.5* | 0.5 | 0.1 | x | 6.1 | 0.8 | 3.4
CC1CCCN(C(=O)CCCNC(=O)c2ccc(Cl)cc2)C1 (stereo not given) | -4.8 | -0.7 | -0.9 | x | -2.3 | x | x
COc1ccc(NC(=O)c2cc(S(=O)(=O)N3CCOCC3)ccc2C)cc1S(=O)(=O)N1CCOCC1 | -0.8 | -0.6 | 0.0 | 6.5 | -5.8 | 0.9 | x
O=C(C[C@H]1C/C=C\CC[C@@H](Cc2ccc(F)cc2)C(=O)O[C@@H](c2ccccc2)CNC1=O)N[C@@H](CO)Cc1ccccc1 | 116.0* | -0.1 | -1.0 | 9.8 | 3.9 | -1.3 | -0.3
CC(C1CC1)N(Cc1ccccc1)C(=O)NC(=O)c1ccccc1 (stereo not given) | -10.8 | -0.6 | -0.4 | x | 3.0 | -2.3 | x
O=C(CSc1nc(O)cc(=O)n1-c1ccccc1)Nc1nc2ccccc2s1 | -3.9 | -1.4 | 4.4 | 28.6 | -1.1 | x | x
C/C(=N\NC(=O)c1nnn(-c2nonc2N)c1CSc1ccccc1)c1ccco1 | 38.1* | -2.5 | 3.0 | 6.0 | -9.4 | 0.8 | 4.4
CN(C)/C(=N\S(=O)(=O)c1ccc(Br)cc1)c1ccccc1 | -2.2 | -2.2 | -2.2 | 1.1 | 0.3 | -1.9 | x
COc1ccccc1-c1cc(C(=O)Nc2ccc(F)cc2F)no1 | 24.8* | 0.6 | -0.7 | 2.6 | -3.8 | x | 2.5
Cc1ccc(C)c(CN2C(=O)c3ccccc3S(=O)c3ccc(C(=O)NCCCN4CCCC4)cc32)c1 (stereo not given) | 25.4* | -4.0 | 0.9 | -3.6 | 1.8 | -5.8 | 3.5
CCOC(=O)c1ccc(Nc2nc(=O)c3cccnc3s2)cc1 | -6.6 | x | 0.7 | 3.8 | 1.8 | -2.9 | x
Cc1ccc(C)c(NC(=O)CSc2nnc(-c3n[nH]c4ccccc34)o2)c1 | 34.5* | -1.4 | -1.8 | 9.2 | 1.4 | -5.8 | -0.5
Cc1ccc(CN2CC(C(=O)N(Cc3nnc(-c4ccccc4Cl)o3)C3CC3)CC2=O)cc1 (stereo not given) | -7.9 | -0.7 | 2.0 | -4.7 | -3.9 | -2.3 | x
COCCNC(=O)C(=O)NNC(=O)CCc1ccccc1 | 2.6 | -0.2 | 0.9 | -3.9 | 2.0 | x | x
COc1ccc(-c2csc3ncn(CC(=O)N4CCOCC4)c(=O)c23)cc1 | 8.8 | -1.5 | -0.2 | 24.8 | 2.6 | -1.5 | x
O=C(Nc1ccc(Cl)cc1Cl)NC1CCN(S(=O)(=O)c2ccc(F)cc2)CC1 | 55.0* | -2.1 | 0.4 | -3.3 | -1.6 | -8.6 | 0.6
Cc1ccc(C)c(NC(=O)CSc2nc(N)c(NC(=O)c3cccs3)c(=O)[nH]2)c1 | 32.6* | -1.9 | 1.5 | 1.8 | -11.1 | 6.4 | 1.2
COc1cccc(NC(=O)CC2Oc3ccccc3NC2=O)c1 (stereo not given) | -8.2 | 0.8 | 0.7 | -2.1 | 1.9 | 2.5 | x
CC(NC(=O)c1ccccc1F)c1nnc(SCC(=O)NC2CCCC2)n1C (stereo not given) | -7.4 | -1.0 | 0.1 | 10.3 | -6.4 | -1.8 | x
CC(C)C[C@H]1CN([C@@H](CC(C)C)CN2CCC[C@@H]2CN2C(=O)C(=O)NC[C@@H]2Cc2ccccc2)C(=O)C(=O)N1CC1CCCCC1 | -18.9 | 0.5 | -0.3 | x | 13.5 | -8.5 | x
COc1cccc(C(=O)NCc2nnc(SCC(=O)Nc3nccs3)n2-c2ccccc2)c1 | 28.0* | -0.4 | -1.0 | -3.2 | -1.1 | x | 3.0
O=C(CSc1nc2c([nH]c3ccccc32)c(=O)n1-c1ccc(F)cc1)NCc1ccco1 | 18.7* | -0.7 | -0.9 | -3.4 | -10.1 | x | 1.5

Assay outcomes deposited in PubChem by Broad Institute.
